According to ChEMBL document CHEMBL4043222, “Pyrrolizines: Design, synthesis, anticancer evaluation and investigation of the potential mechanism of action” (Bioorg Med Chem, 2017):
One block for each compound: values may come before it. The source made the active and inactive calls. The calls are words filed in the database; no cut-off is given here.

Experiments:
MCF7 [1] = assay: Induction of cell cycle arrest in human MCF7 cells assessed as increase in accumulation at S phase at 5 and 10 uM by propidium iodide staining based flow cytometry relative to untreated control; format: functional
How it was run: (§1)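 MCF-7 seeded at 1×10^5 cells/well and attached overnight, then given 0, 1, 5 or 10 µM for 24 h. Cells pooled, fixed overnight in 70% ice-cold ethanol, treated with RNase A and stained with PI. Flow cytometry on 20000 events with doublets gated out. Mean ± S.D. (n = 3). Compared with DMSO vehicle by one-way ANOVA with Dunnett's test.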

MCF7 [2] = assay: Induction of apoptosis in human MCF7 cells assessed as late necrosis cells level at 5 uM incubated for 24 hrs by Annexin V PI/FITC staining based flow cytometry (reference value: […]); format: functional
A549 [3] = assay: Induction of apoptosis in human A549 cells assessed as caspe-3/7 activation at 5 to 20 uM incubated for 24 hrs by Caspase-Glo 3/7 luminescence assay; format: functional, cell-based
How it was run: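 A549 cells plated at 1 x 10^4 per well and allowed 24 h to settle. Medium removed, then compounds added for 24 h at 5, 10 and 20 μM. Vehicle controls received equivalent DMSO. Caspase-3/7 activity read by Caspase-Glo 3/7 luminescence (RLU). Mean ± S.D. (n = 5), experiment done 3 times. Compared with vehicle by one-way ANOVA with Dunnett's test.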

MCF7 [4] = assay: Induction of cell cycle arrest in human MCF7 cells assessed as increase in accumulation at G2/M phase at 10 uM by propidium iodide staining based flow cytometry relative to untreated control; format: functional; how it was run: as §1
MCF7 [5] = assay: Induction of apoptosis in human MCF7 cells assessed as viable cells level at 1 uM incubated for 24 hrs by Annexin V PI/FITC staining based flow cytometry (reference value: 72.3%); format: functional
MCF7 [6] = assay: Induction of apoptosis in human MCF7 cells assessed as late apoptotic cells level at 1 uM incubated for 24 hrs by Annexin V PI/FITC staining based flow cytometry (reference value: 9%); format: functional
MCF7 [7] = assay: Induction of apoptosis in human MCF7 cells assessed as early apoptotic cells level at 5 uM incubated for 24 hrs by Annexin V PI/FITC staining based flow cytometry (reference value: 17.4%); format: functional
MCF7 [8] = assay: Induction of apoptosis in human MCF7 cells assessed as late necrosis cells level at 10 uM incubated for 24 hrs by Annexin V PI/FITC staining based flow cytometry (reference value: […]); format: functional
MCF7 [9] = assay: Induction of apoptosis in human MCF7 cells assessed as late necrosis cells level at 1 uM incubated for 24 hrs by Annexin V PI/FITC staining based flow cytometry (reference value: […]); format: functional
[10] = target: Ephrin type-A receptor 1 (Homo sapiens) (UniProt P21709); assay: Inhibition of EPHA1 (unknown origin) at 10 uM using [33P]-ATP after 20 to 40 mins by scintillation counting method
MCF7 [11] = assay: Induction of apoptosis in human MCF7 cells assessed as early apoptotic cells level at 1 uM incubated for 24 hrs by Annexin V PI/FITC staining based flow cytometry (reference value: 17.4%); format: functional
[12] = target: Epidermal growth factor receptor (Homo sapiens) (UniProt P00533); assay: Inhibition of EGFR (unknown origin) at 10 uM using [33P]-ATP after 20 to 40 mins by scintillation counting method
[13] = target: Rhodopsin kinase GRK1 (Homo sapiens) (UniProt Q15835); assay: Inhibition of GRK1 (unknown origin) at 10 uM using [33P]-ATP after 20 to 40 mins by scintillation counting method
[14] = target: Tyrosine-protein kinase Blk (Homo sapiens) (UniProt P51451); assay: Inhibition of BLK (unknown origin) at 10 uM using [33P]-ATP after 20 to 40 mins by scintillation counting method
[15] = target: 3-phosphoinositide-dependent protein kinase 1 (Homo sapiens) (UniProt O15530); assay: Inhibition of PDK1 (unknown origin) at 10 uM using [33P]-ATP after 20 to 40 mins by scintillation counting method
[16] = target: Serine/threonine-protein kinase Nek1 (Homo sapiens) (UniProt Q96PY6); assay: Inhibition of NEK1 (unknown origin) at 10 uM using [33P]-ATP after 20 to 40 mins by scintillation counting method
[17] = target: Vascular endothelial growth factor receptor 1 (Homo sapiens) (UniProt P17948); assay: Inhibition of FLT1 (unknown origin) at 10 uM using [33P]-ATP after 20 to 40 mins by scintillation counting method
[18] = target: cGMP-dependent protein kinase 1 (Homo sapiens) (UniProt Q13976); assay: Inhibition of PRKG1 (unknown origin) at 10 uM using [33P]-ATP after 20 to 40 mins by scintillation counting method
[19] = target: T1, Prostaglandin G/H synthase 1 (Ovis aries, UniProt P05979); assay: Inhibition of ovine COX1 assessed as reduction in PGH2 formation by measuring PGF2alpha by colorimetric assay
T1 sequence (P05979 whole entry): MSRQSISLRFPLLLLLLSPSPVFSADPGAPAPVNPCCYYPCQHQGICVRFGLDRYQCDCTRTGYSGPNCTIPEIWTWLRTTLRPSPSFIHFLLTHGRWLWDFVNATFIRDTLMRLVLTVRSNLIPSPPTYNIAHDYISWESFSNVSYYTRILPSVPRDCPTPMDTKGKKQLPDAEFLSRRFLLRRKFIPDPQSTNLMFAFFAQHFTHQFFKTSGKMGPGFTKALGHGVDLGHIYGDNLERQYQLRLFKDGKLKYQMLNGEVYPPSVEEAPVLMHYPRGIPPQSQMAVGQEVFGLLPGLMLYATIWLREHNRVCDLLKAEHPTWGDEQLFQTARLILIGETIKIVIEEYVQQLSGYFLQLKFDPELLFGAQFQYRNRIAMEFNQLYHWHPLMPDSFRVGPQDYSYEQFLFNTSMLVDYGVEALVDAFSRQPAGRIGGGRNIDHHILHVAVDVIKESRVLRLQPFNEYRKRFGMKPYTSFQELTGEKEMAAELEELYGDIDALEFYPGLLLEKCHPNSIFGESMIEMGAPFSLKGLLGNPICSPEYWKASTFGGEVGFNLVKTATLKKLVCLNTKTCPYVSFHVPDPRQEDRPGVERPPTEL
How it was run: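 Colorimetric COX inhibitor screening kit run per the manufacturer, using ovine COX-1. IC50 calculated from three determinations.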

[20] = target: Ribosomal protein S6 kinase alpha-5 (Homo sapiens) (UniProt O75582); assay: Inhibition of MSK1 (unknown origin) at 10 uM using [33P]-ATP after 20 to 40 mins by scintillation counting method
MCF7 [21] = assay: Induction of apoptosis in human MCF7 cells assessed as late apoptotic cells level at 10 uM incubated for 24 hrs by Annexin V PI/FITC staining based flow cytometry (reference value: 9%); format: functional
A549 [22] = assay: Growth inhibition of human A549 cells by MTT assay; format: functional, cell-based
How it was run: (§2)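 MTT viability. Cells seeded for 24 h, then exposed to compound for 48 h in DMEM/F-12 or DMEM with 5% FBS. Vehicle controls received matching DMSO. MTT added at 0.5 mg/mL for 3 h at 37 °C. Formazan dissolved in DMSO and absorbance read at 570 nm.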

[23] = target: Serine/threonine-protein kinase Sgk1 (Homo sapiens) (UniProt O00141); assay: Inhibition of SGK1 (unknown origin) at 10 uM using [33P]-ATP after 20 to 40 mins by scintillation counting method
MCF7 [24] = assay: Growth inhibition of human MCF7 cells by MTT assay; format: functional, cell-based; how it was run: as §2
[25] = target: Mitogen-activated protein kinase kinase kinase 5 (Homo sapiens) (UniProt Q99683); assay: Inhibition of ASK1 (unknown origin) at 10 uM using [33P]-ATP after 20 to 40 mins by scintillation counting method
[26] = target: Glycogen synthase kinase-3 alpha (Homo sapiens) (UniProt P49840); assay: Inhibition of GSK3alpha (unknown origin) at 10 uM using [33P]-ATP after 20 to 40 mins by scintillation counting method
MCF7 [27] = assay: Induction of apoptosis in human MCF7 cells assessed as early apoptotic cells level at 10 uM incubated for 24 hrs by Annexin V PI/FITC staining based flow cytometry (reference value: 17.4%); format: functional
MCF7 [28] = assay: Induction of apoptosis in human MCF7 cells assessed as viable cells level at 5 uM incubated for 24 hrs by Annexin V PI/FITC staining based flow cytometry (reference value: 72.3%); format: functional
[29] = target: AMP-activated protein kinase (AMPK) alpha-1/beta-1/gamma-1 (Homo sapiens) (UniProt P54619+Q9Y478+Q13131); assay: Inhibition of AMPK alpha1/beta1/gamma1 (unknown origin) at 10 uM using [33P]-ATP after 20 to 40 mins by scintillation counting method; format: protein-complex assay
MCF7 [30] = assay: Induction of apoptosis in human MCF7 cells assessed as viable cells level at 10 uM incubated for 24 hrs by Annexin V PI/FITC staining based flow cytometry (reference value: 72.3%); format: functional
MCF7 [31] = assay: Induction of apoptosis in human MCF7 cells assessed as late apoptotic cells level at 5 uM incubated for 24 hrs by Annexin V PI/FITC staining based flow cytometry (reference value: 9%); format: functional
Hep 3B2 = assay: Growth inhibition of human Hep3B cells by MTT assay; format: functional, cell-based; how it was run: as §2

Sequence of 3-phosphoinositide-dependent protein kinase 1 (Homo sapiens) (O15530 whole entry): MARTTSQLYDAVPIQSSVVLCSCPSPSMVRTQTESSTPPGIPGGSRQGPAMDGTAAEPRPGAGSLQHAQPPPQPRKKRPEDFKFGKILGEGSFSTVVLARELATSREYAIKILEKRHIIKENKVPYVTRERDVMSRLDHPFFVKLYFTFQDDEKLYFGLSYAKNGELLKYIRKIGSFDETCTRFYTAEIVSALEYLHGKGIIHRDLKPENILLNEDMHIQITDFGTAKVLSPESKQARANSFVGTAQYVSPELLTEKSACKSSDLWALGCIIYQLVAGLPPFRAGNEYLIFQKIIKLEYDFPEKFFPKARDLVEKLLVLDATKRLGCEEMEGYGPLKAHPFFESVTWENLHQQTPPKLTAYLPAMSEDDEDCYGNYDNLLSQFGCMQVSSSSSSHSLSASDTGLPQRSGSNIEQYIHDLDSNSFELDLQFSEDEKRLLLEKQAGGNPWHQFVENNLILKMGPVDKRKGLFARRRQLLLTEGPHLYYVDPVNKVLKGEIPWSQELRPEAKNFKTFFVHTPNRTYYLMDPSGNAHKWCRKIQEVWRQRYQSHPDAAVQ
Sequence of Mitogen-activated protein kinase kinase kinase 5 (Homo sapiens) (Q99683 whole entry): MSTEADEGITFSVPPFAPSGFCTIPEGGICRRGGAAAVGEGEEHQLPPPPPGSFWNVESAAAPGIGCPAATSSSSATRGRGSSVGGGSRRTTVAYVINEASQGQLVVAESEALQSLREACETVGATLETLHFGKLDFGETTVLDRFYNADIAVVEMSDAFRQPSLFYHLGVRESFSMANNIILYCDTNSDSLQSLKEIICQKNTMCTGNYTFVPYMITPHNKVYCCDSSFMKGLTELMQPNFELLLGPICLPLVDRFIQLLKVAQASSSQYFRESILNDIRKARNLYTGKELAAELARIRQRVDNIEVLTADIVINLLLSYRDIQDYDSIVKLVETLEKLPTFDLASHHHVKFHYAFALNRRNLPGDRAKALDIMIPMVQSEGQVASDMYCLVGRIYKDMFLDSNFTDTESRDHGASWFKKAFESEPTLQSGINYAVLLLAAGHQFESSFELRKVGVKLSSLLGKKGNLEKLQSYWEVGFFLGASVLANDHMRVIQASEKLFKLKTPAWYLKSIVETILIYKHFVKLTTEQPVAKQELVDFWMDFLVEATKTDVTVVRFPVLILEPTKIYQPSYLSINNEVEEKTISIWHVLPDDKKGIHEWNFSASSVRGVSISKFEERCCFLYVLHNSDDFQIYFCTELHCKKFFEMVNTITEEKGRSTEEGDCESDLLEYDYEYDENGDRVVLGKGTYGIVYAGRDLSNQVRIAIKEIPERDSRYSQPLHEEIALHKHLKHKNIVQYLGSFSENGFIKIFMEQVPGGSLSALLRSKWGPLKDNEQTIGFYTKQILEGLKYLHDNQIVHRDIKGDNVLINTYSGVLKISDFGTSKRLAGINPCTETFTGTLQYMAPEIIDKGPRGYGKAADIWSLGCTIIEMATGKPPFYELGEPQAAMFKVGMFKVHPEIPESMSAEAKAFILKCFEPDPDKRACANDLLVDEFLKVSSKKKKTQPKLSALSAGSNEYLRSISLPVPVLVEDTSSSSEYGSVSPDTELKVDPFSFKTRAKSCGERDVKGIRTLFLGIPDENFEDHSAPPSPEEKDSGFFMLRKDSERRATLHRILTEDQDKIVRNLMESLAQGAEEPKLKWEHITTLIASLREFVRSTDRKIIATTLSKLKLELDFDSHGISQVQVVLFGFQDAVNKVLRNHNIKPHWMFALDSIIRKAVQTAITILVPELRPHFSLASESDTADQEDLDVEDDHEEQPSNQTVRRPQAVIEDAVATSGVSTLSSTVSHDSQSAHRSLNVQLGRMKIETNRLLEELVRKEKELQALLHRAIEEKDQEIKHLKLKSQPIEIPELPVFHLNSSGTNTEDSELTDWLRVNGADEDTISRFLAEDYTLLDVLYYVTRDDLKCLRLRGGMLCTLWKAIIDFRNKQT
Sequence of Ephrin type-A receptor 1 (Homo sapiens) (P21709 whole entry): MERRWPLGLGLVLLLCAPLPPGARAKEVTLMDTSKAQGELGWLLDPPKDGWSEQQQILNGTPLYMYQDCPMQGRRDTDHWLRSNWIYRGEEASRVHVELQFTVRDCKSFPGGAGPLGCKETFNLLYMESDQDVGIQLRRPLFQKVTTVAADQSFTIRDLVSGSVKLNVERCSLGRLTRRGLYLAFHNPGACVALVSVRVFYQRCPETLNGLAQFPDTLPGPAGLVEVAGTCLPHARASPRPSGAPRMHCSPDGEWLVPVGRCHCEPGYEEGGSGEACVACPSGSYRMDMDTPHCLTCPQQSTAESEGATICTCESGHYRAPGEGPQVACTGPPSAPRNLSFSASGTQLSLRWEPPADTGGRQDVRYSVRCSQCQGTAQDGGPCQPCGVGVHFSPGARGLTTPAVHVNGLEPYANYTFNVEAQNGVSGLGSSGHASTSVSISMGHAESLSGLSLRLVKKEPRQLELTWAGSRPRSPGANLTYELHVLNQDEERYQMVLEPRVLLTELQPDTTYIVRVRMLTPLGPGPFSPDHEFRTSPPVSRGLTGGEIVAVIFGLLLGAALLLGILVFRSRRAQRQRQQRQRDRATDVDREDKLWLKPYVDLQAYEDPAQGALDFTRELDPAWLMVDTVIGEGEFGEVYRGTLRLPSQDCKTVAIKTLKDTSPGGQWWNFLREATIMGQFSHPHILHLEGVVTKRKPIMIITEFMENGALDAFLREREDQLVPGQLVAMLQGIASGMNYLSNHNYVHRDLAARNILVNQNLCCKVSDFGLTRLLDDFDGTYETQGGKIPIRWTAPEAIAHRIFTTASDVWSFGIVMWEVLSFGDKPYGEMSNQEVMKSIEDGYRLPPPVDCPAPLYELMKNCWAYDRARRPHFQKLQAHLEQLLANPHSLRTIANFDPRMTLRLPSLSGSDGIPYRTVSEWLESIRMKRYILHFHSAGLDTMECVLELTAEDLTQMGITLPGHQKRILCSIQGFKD
Sequence of Epidermal growth factor receptor (Homo sapiens) (P00533 whole entry): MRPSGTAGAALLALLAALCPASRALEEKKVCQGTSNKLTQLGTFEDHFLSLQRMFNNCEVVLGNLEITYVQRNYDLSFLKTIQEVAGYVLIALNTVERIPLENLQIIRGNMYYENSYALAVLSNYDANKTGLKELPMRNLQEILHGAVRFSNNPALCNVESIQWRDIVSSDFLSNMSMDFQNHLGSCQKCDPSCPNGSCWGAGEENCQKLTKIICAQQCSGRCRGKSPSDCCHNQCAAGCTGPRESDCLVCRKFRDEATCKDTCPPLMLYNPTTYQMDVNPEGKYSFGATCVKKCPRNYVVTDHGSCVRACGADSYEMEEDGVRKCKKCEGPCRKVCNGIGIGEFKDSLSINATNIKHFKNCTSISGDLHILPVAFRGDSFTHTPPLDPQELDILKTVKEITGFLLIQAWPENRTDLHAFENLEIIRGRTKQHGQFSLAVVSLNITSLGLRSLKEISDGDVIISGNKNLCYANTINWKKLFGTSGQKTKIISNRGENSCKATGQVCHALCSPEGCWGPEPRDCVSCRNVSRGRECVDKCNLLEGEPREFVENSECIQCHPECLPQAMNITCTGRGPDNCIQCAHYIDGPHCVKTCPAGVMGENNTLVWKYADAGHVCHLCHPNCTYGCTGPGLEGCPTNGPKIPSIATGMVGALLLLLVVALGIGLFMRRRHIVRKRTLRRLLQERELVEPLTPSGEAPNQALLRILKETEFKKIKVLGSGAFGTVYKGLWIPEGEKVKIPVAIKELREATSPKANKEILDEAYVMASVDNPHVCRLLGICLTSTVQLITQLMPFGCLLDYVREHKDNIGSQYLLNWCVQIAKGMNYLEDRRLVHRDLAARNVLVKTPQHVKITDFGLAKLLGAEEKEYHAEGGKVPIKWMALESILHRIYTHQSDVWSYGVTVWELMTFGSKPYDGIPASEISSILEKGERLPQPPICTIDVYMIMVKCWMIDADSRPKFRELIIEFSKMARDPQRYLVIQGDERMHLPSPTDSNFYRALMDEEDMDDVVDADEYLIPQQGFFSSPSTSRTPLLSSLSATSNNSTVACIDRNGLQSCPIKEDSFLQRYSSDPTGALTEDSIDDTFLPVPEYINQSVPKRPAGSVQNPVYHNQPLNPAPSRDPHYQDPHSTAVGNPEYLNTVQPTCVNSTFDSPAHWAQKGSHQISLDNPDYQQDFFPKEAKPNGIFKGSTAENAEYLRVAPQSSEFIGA
Sequence of cGMP-dependent protein kinase 1 (Homo sapiens) (Q13976 whole entry): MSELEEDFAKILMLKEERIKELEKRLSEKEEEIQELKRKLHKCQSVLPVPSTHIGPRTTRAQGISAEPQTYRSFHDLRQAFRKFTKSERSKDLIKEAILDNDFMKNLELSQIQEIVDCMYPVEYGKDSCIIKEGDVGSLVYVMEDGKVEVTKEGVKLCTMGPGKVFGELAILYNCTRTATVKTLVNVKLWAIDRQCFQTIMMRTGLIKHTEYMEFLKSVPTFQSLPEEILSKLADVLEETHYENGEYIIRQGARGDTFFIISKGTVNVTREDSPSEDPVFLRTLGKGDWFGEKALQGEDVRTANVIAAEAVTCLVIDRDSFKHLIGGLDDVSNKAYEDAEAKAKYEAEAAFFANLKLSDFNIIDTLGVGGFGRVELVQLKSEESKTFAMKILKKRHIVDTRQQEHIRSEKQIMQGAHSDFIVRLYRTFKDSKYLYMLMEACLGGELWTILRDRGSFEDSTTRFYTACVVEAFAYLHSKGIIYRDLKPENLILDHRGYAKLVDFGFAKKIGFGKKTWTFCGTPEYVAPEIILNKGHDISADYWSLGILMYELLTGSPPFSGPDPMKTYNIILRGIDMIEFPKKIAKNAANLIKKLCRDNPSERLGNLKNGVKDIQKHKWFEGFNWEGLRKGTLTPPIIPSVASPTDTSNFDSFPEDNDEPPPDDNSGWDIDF

IC50 [19]: 9.23 µM
IC50 (A549 [22]): 29.4 µM
IC50 (MCF7 [24]): 16.1 µM
Compound: Cc1ccc(NC(=O)c2c(N=Cc3ccco3)c(C#N)c3n2CCC3)cc1
IC50 (Hep 3B2): 24.4 µM

IC50 [19]: 10.6 µM
IC50 (A549 [22]): 11.2 µM
IC50 (MCF7 [24]): 9.82 µM
Compound: N#Cc1c(N=Cc2ccc3ccccc3c2)c(C(=O)Nc2ccc(Cl)cc2)n2c1CCC2
IC50 (Hep 3B2): 12.5 µM

IC50 [19]: 5.78 µM
IC50 (A549 [22]): 23 µM
IC50 (MCF7 [24]): 22.5 µM
Compound: N#Cc1c(N=Cc2cccnc2)c(C(=O)Nc2ccc(Cl)cc2)n2c1CCC2
IC50 (Hep 3B2): 31.2 µM

IC50 [19]: 7.68 µM
IC50 (A549 [22]): 22.8 µM
IC50 (MCF7 [24]): 4.72 µM
Compound: N#Cc1c(N=Cc2cccs2)c(C(=O)Nc2ccc(Cl)cc2)n2c1CCC2
IC50 (Hep 3B2): 11.6 µM

Second part, the compound before the results:

Compound: Cc1ccc(NC(=O)c2c(N=Cc3ccc4ccccc4c3)c(C#N)c3n2CCC3)cc1
Activity (MCF7 [1]): Active
Activity (MCF7 [2]): 1.1%
Activity (A549 [3]): Active
Activity (MCF7 [4]): Active
Activity (MCF7 [5]): 72.2%
Activity (MCF7 [6]): 10.7%
Activity (MCF7 [7]): 23.5%
Activity (MCF7 [8]): 0.8%
Activity (MCF7 [9]): 0.8%
inhibition [10]: -37%
Activity (MCF7 [11]): 16.3%
inhibition [12]: -47%
inhibition [13]: 7%
inhibition [14]: -16%
inhibition [15]: -27%
inhibition [16]: 8%
inhibition [17]: -10%
inhibition [18]: -4%
IC50 [19]: 12 µM
inhibition [20]: -43%
Activity (MCF7 [21]): 12.9%
IC50 (A549 [22]): 3.24 µM
inhibition [23]: -16%
IC50 (MCF7 [24]): 7.76 µM
inhibition [25]: -19%
inhibition [26]: -5%
Activity (MCF7 [27]): 24.2%
Activity (MCF7 [28]): 66.9%
inhibition [29]: -11%
Activity (MCF7 [30]): 62.1%
Activity (MCF7 [31]): 8.5%
IC50 (Hep 3B2): 8.69 µM

Compound: N#Cc1c(N=Cc2ccc3ccccc3c2)c(C(=O)Nc2ccccc2)n2c1CCC2
Activity (A549 [3]): Active
IC50 [19]: 7.98 µM
IC50 (A549 [22]): 7.11 µM
IC50 (MCF7 [24]): 5.77 µM
IC50 (Hep 3B2): 10.2 µM

Compound: N#Cc1c(N=Cc2ccco2)c(C(=O)Nc2ccccc2)n2c1CCC2
IC50 [19]: 6.54 µM
IC50 (A549 [22]): 9.75 µM
IC50 (MCF7 [24]): 8.35 µM
IC50 (Hep 3B2): 12.8 µM

Compound: COc1cccc2c1C(=O)c1c(O)c3c(c(O)c1C2=O)C[C@@](O)(C(=O)CO)C[C@@H]3O[C@H]1C[C@H](N)[C@H](O)[C@H](C)O1 [DOXORUBICIN]
IC50 (MCF7 [24]): 2.3 µM
IC50 (Hep 3B2): 2.4 µM
